Screening results as filed in PubChem.
MrgX1 PAM = allosterically activates human MrgX1 receptor signaling; Q96LB2; MrgX1-HEK293, Fluo-4 calcium flux, FDSS; stronger effect = higher value; B-score at 10 µM; 0.63% of 310,000 active; AID 588675;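 active = plate-corrected calcium response at least 3 library SD above typical, normal starting fluorescence, not activating the receptor alone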;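 note: compound read alongside a low EC10 to EC30 dose of BAM8-22 agonist; peak minus trough fluorescence over baseline measured at the second addition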
Target sequence (Q96LB2 whole entry, looked up): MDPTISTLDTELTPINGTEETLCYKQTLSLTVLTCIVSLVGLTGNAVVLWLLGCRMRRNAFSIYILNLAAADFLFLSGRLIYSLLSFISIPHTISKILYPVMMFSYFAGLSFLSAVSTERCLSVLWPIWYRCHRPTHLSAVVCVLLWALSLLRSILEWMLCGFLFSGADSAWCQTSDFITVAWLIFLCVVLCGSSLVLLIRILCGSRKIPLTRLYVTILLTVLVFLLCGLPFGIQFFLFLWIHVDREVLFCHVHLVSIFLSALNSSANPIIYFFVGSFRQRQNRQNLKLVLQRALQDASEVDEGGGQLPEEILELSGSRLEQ
RGS4 inh = human RGS4 inhibition | P49798 | HEK293 M3R/RGS4 inducible, Fluo-4 calcium flux; stronger effect = higher value; triggered by carbachol at its EC20 | B-score at 10 µM | 0.45% of 310,000 active;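 active = B-score, a plate-corrected calcium signal, over three deviations above library mean, with baseline fluorescence within five deviations of library mean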;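 note: RGS4 expression induced by doxycycline in cells with stable M3 receptor; B-score is computed from the integrated fluorescence ratio over baseline after carbachol; higher B-score means a larger calcium signal and so more RGS4 inhibition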
Target sequence (P49798 whole entry, looked up): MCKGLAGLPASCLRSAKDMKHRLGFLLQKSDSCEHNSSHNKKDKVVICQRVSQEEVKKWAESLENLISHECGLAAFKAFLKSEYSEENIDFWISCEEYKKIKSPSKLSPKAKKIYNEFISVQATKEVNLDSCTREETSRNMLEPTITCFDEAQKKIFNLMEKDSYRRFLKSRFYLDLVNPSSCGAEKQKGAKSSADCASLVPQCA
MrgX1 agonist = activates human MrgX1 receptor signaling. Q96LB2. MrgX1-HEK293 cells, Fluo-4 calcium fluorescence, agonist mode; stronger effect = higher value. B-score at 10 µM. 0.44% of 310,000 active. AID 588627;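 active = calcium response B-score plate-corrected fluorescence ratio at least 3 library SD, with starting fluorescence B-score inside 5 SD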
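System – MrgX1-expressing HEK293 cells · Incubation – cells plated overnight, dye loaded 0.5 h 37 °C, 0.5 h room temperature · Technique – kinetic Fluo-4 NW fluorescence of intracellular calcium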
MrgX1 antag = human MrgX1 receptor antagonism, primary screen | MRGX1-HEK293 calcium flux, Fluo-4, BAM8-22 antagonism; stronger effect = lower value | 1.3% of 310,000 active | AID 588676 | B-score at 10 µM;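 active = calcium-response B-score plate-corrected more than 3 library SD below zero, starting fluorescence within 5 deviations, no agonist response on first addition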;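 note: peak minus trough fluorescence over baseline after final BAM8-22 challenge near maximal dose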
RGS4 act = potentiators or activators of RGS4. HEK293 M3R/inducible RGS4, carbachol calcium flux Fluo4; stronger effect = lower value. B-score at 10 µM. 0.92% of 310,000 active;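 active = B-score of the integrated calcium signal more than 4 SD below the library mean, with starting fluorescence not abnormally high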;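 note: negative B-score means reduced calcium response which marks RGS4 activation or potentiation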
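Material: M3R-expressing HEK293 line, RGS4 induced by doxycycline | Schedule: Overnight RGS4 induction, 30 min dye load 37 °C, 20 min compound RT | Measured by: Fluo4 fluorescence kinetic imaging of calcium | Read-out: Integrated calcium ratio converted to B score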
MrgX1 antag conf = reconfirmed antagonist of human MrgX1 receptor signaling | remaining BAM8-22 calcium response % of control (stronger effect = lower value), % at 10 µM | MrgX1-HEK293, BAM8-22 calcium flux, Fluo-4; stronger effect = lower value | 19% of 2,300 active | shares compounds with MrgX1 antag;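 active = remaining agonist calcium response no higher than 100% minus 3 SD of agonist-only control wells, with starting fluorescence near control levels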;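 note: agonist BAM8-22 given at a near maximal EC90 to ECmax level; peak minus minimum fluorescence divided by baseline after agonist addition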
HEK293 Ca flux = MrgX1 antagonist counter-screen hit in parental HEK293 cells | 2% of 4,000 active | Fluo-4 calcium fluorescence, FDSS | AID 624111 | fluorescence ratio F(max-min)/F0 at 10 µM | shares compounds with MrgX1 antag;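 active = duplicate-averaged calcium fluorescence ratio at least three times the standard deviation of buffer wells, a nonspecific response in parental cells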
HEK293 Ca counter = MrgX1 allosteric activator counter-screen hit in parental HEK293 cells. shares compounds with MrgX1 antag. parental HEK293 calcium flux, Fluo-4 fluorescence ratio; stronger effect = higher value. fluorescence ratio F(max-min)/F0 at 10 µM. 0.4% of 4,000 active. AID 624114;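 active = calcium fluorescence ratio, averaged over duplicates, at least 3 SD of the buffer-well ratio, meaning a nonspecific response in receptor-free cells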;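 note: untransfected parental HEK293 lacking MrgX1 used as counterscreen for MrgX1 allosteric activators; fluorescence change taken during the second addition on a kinetic imager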
HEK293 Ca cntr2 = activity in parental HEK293 cells lacking MrgX1 receptor. shares compounds with MrgX1 antag. Fluo-4 calcium fluorescence (FDSS); stronger effect = higher value. fluorescence ratio F(max-min)/F0 at 10 µM. 8.7% of 4,000 active. AID 624115;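 active = calcium fluorescence ratio at least three times the spread of buffer wells, meaning a non-specific response in parental cells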
* hit, by the source's call; i = inactive; · = no result shown. Shown are actives, neighbours in structure and some others; about 3.5% of the full set was active somewhere.

SMILES	MrgX1 PAM	RGS4 inh	MrgX1 agonist	MrgX1 antag	RGS4 act	MrgX1 antag conf	HEK293 Ca flux	HEK293 Ca counter	HEK293 Ca cntr2
Cc1cc(C(=O)NNc2ccc(F)cc2)no1	i	i	i	i	i	·	·	·	·
CCOC(=O)C1CCN(C(=O)c2sc3nc(-c4ccc(F)cc4)cn3c2C)CC1	i	i	i	-5.76*	i	i	i	i	i
COc1ccccc1NC(=O)CN1CCN(CC(=O)Nc2ccc(S(N)(=O)=O)cc2)CC1	i	i	i	-7.59*	i	i	i	i	i
COc1ccccc1NC(=O)COC(=O)Cc1c[nH]c2ccccc12	i	i	i	i	i	·	·	·	·
Cc1ccc(NS(=O)(=O)c2ccc(N3C(=O)CCC3=O)cc2)cc1	i	i	i	-5.42*	i	i	i	i	i
Cc1[nH]c2ccccc2c1C1(O)C(=O)N(C(C)C)c2ccccc21 (configuration not stated)	i	i	i	i	i	·	·	·	·
CC(C)NC(=O)c1sc2nc(-c3cccs3)cc(-c3cccs3)c2c1N	i	i	i	-9*	i	i	i	i	i
COc1ccc(C(=O)Nc2nnc(-c3ccccc3)o2)cc1OC	i	i	i	i	i	·	·	·	·
O=C(Nc1cccc(F)c1)Nc1cccc(Cl)c1	i	i	i	-5.07*	i	65.2%*	i	i	i
Cn1nc(N)c2c(-c3ccc(Cl)cc3)c(C#N)c(N)nc21	i	i	i	-4.7*	i	i	i	i	i
O=c1/c(=C/c2ccccn2)sc2nc3ccccc3n12	i	·	i	i	·	·	·	·	·
O=C(c1ccc(Cn2c(=S)[nH]c3ccccc3c2=O)cc1)N1CCN(c2ccccn2)CC1	i	i	i	-8.03*	i	84.1%*	i	i	i
CCOC(=O)CSc1n[nH]c(-c2cccnc2)n1	i	i	i	-6.96*	i	i	i	i	i
CCN(CC)S(=O)(=O)c1ccc(NC(=O)Nc2cccc(C(F)(F)F)c2)cc1	i	i	i	-5.82*	i	64.4%*	i	i	i
COc1ccc(/C=C(/NC(=O)c2ccccc2OC)C(=O)Nc2ccc(C(=O)O)cc2)cc1	i	i	i	i	i	·	·	·	·
COc1ccc(Cl)cc1NC(=O)CN(C)C(=O)Cc1ccsc1	i	i	i	-6.79*	i	i	i	i	i
O=C(CSc1nnc(COc2ccc(Cl)cc2)o1)N1CCCCC1	i	i	i	i	i	·	·	·	·
CC12CCCC[C@@H]1CCC1C2CCC2(C)C1CC[C@@]2(O)CNCCO (some centres not stated)	i	i	i	-7.77*	i	i	i	i	i
O=C(CN1CCC(c2nc3ccccc3s2)CC1)NCc1ccccc1	i	i	i	-5.41*	i	i	i	i	i
CCOC(=O)c1c(C)[nH]c2cc(Br)c(O)cc12	i	i	i	-7.4*	i	72.5%*	i	i	i
CSC1=NCCN1C(=O)c1c(-c2ccccc2Cl)noc1C	i	i	i	-6.87*	i	i	i	i	i
COc1ccc(-c2nc3ccccc3c(=O)n2CCOc2ccccc2C)cc1	i	i	i	-7.01*	i	i	i	i	i
O=C(Nc1ccc(C(=O)N2CCCCC2)cc1)c1ccccc1Br	i	i	i	-5.62*	i	i	i	i	i
CCCc1cc(=O)oc2cc(C)cc(OCC(=O)N3CCC(C(N)=O)CC3)c12	i	i	i	-4.95*	i	i	i	i	i
COc1ccccc1NC(=O)CN1CCN(CC(=O)Nc2ccc(F)cc2F)CC1	·	i	·	·	i	·	·	·	·
SMILES	MrgX1 PAM	RGS4 inh	MrgX1 agonist	MrgX1 antag	RGS4 act	MrgX1 antag conf	HEK293 Ca flux	HEK293 Ca counter	HEK293 Ca cntr2
Cc1nc2sc(C(c3ccco3)N3CCC(C)CC3)c(O)n2n1 (configuration not stated)	i	i	i	-5.24*	i	i	i	i	i
O=C1CC(Cc2ccccc2)C(=O)N1CCc1ccc2c(c1)OCO2 (configuration not stated)	i	i	i	i	i	·	·	·	·
Nc1nc(SCC(=O)Nc2ccccc2Sc2ccccc2)n[nH]1	i	i	i	i	i	·	·	·	·
COc1ccc(C(CC(=O)Nc2cc([N+](=O)[O-])ccc2OC)c2ccccc2)cc1 (configuration not stated)	i	i	i	i	i	·	·	·	·
Cc1cc2cc3c(cc2nc1SCC(=O)N1c2ccccc2CC1C)OCO3 (configuration not stated)	i	i	i	-5.02*	i	83.9%*	i	i	i
COc1ccc(C(=O)NNC(=O)C(=O)NC2CCCCC2)cc1	i	i	i	i	i	·	·	·	·
COc1ccc(-c2nc3ccccc3c(=O)n2CCOc2ccc(C)cc2C)cc1	i	i	i	i	i	·	·	·	·
COc1ccc(C(CC(=O)O)NC(=O)COc2ccc(C)cc2)cc1OC (configuration not stated)	i	i	i	i	i	·	·	·	·
COc1ccc([C@@H]2CC(=O)c3c(O)cc(O)cc3O2)cc1O	i	·	i	i	·	·	·	·	·
CCOC(=O)c1sc(-c2ccc(C(F)(F)F)cc2)nc1O	i	i	i	-5.74*	i	59.3%*	i	i	i
COc1ccc(-c2nc(/C=C3\C(C)=Nc4ccccc43)c(O)o2)cc1	i	i	i	-4.78*	i	59.0%*	i	i	i
COc1ccc(CCN2CCCn3c2nc2c3c(=O)n(CC(C)C)c(=O)n2C)cc1OC	i	i	i	-6.09*	i	68.0%*	i	i	i
Cc1[nH]c2ccccc2c(=O)c1CN1CCCCC1	i	i	i	-6.81*	i	i	i	i	i
CC(C(=O)NCCc1ccccc1)N1c2cccc3cccc(c23)S1(=O)=O (configuration not stated)	i	i	i	i	i	·	·	·	·
